Laboratory results published in ChEMBL document CHEMBL1133084, “Synthesis of novel 3,7-substituted-2-(3',4'-dihydroxyphenyl)flavones with improved antioxidant activity” (J Med Chem, 2000).

Key:
Rattus norvegicus = species: Rattus norvegicus; test: Inhibitory effect on the oxidative degradation of membrane lipids (lipid peroxidation assay) in microsomes of rat.; assay type: functional
Summary of the method: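 Liver microsomes from male Wistar rats (200–220 g), washed in 50 mM Tris-HCl pH 7.4 and heat-inactivated at 100 °C ≥2 min, then diluted to 1.5 mg/mL. Peroxidation started with 10 μM FeSO4; final DMSO ≤2.5%. TBA-reactive substances sampled at 0–60 min and absorbance read at 535-600 nm after heating. IC50 interpolated from % inhibition at several concentrations; mean ± SEM, n = 3-5.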

[1] = Antioxidant activity was determined using trolox equivalent antioxidant capacity assay.; assay type: functional
Summary of the method: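 ABTS (1.23 mg/mL) and ABAP (3.96 mg/mL) in 50 mM phosphate buffer pH 7.4 heated 70 °C for 20 min to generate ABTS radical. Test compound (stock in N2-purged DMSO:water 1:1; final DMSO ≤0.25%) incubated with ABTS•+ solution 5 min at 37 °C. Absorbance read at 734 nm. Trolox calibration 0–20 μM; TEAC = mM trolox equivalent to 1 mM compound.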

Row | Structure (SMILES) | IC50 (Rattus norvegicus) | Activity [1]
1 | COc1c(-c2ccc(O)c(O)c2)oc2cc(O)ccc2c1=O | 1600 nM | 5.9 mM
2 | O=c1cc(-c2ccc(O)c(O)c2)oc2cc(O)ccc12 | 11000 nM | 4.3 mM
3 | C[N+](C)(C)CCCOc1ccc2c(=O)cc(-c3ccc(O)c(O)c3)oc2c1 | 37300 nM | 1.9 mM
4 | COc1c(-c2ccc(O)c(O)c2)oc2ccccc2c1=O | 1300 nM | 4.4 mM
5 | O=c1c(O)c(-c2ccc(O)c(O)c2)oc2cc(OCCO)ccc12 | 13800 nM | 4.9 mM
6 | O=c1c(O)c(-c2ccc(O)c(O)c2)oc2ccccc12 | 1800 nM | 4.5 mM
7 | O=c1c(O)c(-c2ccc(O)c(O)c2)oc2cc(O)ccc12 [FISETIN] | 200 nM | 5.6 mM
8 | O=c1c(OCCO)c(-c2ccc(O)c(O)c2)oc2ccccc12 | 600 nM | 4.4 mM
9 | COc1ccc2c(=O)cc(-c3ccc(O)c(O)c3)oc2c1 | 2500 nM | 3.3 mM
10 | C[N+](C)(C)CCCCCCCCOc1c(-c2ccc(O)c(O)c2)oc2ccccc2c1=O | 1000 nM | 3.3 mM
11 | C[N+](C)(C)CCCCCCOc1c(-c2ccc(O)c(O)c2)oc2ccccc2c1=O | 1400 nM | 4.3 mM
12 | O=c1c(OCCO)c(-c2ccc(O)c(O)c2)oc2cc(O)ccc12 | 21700 nM | 3.4 mM
13 | C[N+](C)(C)CCCOc1c(-c2ccc(O)c(O)c2)oc2cc(O)ccc2c1=O | 3800 nM | 5.1 mM
14 | O=C(O)COc1c(-c2ccc(O)c(O)c2)oc2ccccc2c1=O | 6500 nM | 7.6 mM
15 | CN(C)CCCOc1c(-c2ccc(O)c(O)c2)oc2ccccc2c1=O | 1000 nM | 3.4 mM
16 | CN(C)CCCOc1ccc2c(=O)cc(-c3ccc(O)c(O)c3)oc2c1 | 8100 nM | 2.9 mM
17 | C[N+](C)(C)CCCOc1c(-c2ccc(O)c(O)c2)oc2ccccc2c1=O | 1200 nM | 4.2 mM
18 | O=c1cc(-c2ccc(O)c(O)c2)oc2cc(OCCO)ccc12 | 16400 nM | 4.3 mM
